Bioassay records deposited in PubChem BioAssay by Johns Hopkins Ion Channel Center.
KCNQ1 pot – potentiates or activates the human KCNQ1 potassium channel; CHO-K1 KCNQ1, thallium flux FluxOR fluorescence; stronger effect = higher value; B-score at 10 µM; actives 0.35% (n = 310,000); AID 2648;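 active = fluorescence ratio B-score, a plate-corrected score, at least three library SD, with initial intensity B-score within 5 SD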
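assay system = KCNQ1-transfected CHO-K1 cells | medium = assay buffer with matched DMSO | probe or stimulus = depolarizing K+/Tl+ stimulus, K2SO4 and Tl2SO4 each 12.5 mM in 5x stock | dosing = single dose | incubation = dye 90 min, compound 20 min, room temperature | detection = kinetic FluxOR fluorescence, 10 s baseline plus 110 s post-stimulus | evaluation = ratio B score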
KCNK9 inh – human KCNK9 channel inhibition; HEK293 KCNK9, FluxOR thallium flux fluorescence; stronger effect = lower value; actives 1.2% (n = 310,000); AID 488922; B-score at 10 µM;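 active = ratio B-score over 3 SD below the library mean, with starting fluorescence within 5 SD of its mean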;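 also: negative B-score means less thallium flux so channel inhibition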
hERG protect – compounds protecting human hERG from proarrhythmic drug block. CHO-hERG, FluxOR thallium flux, dofetilide IC70 present. actives 0.51% (n = 310,000). AID 1511. Q12809. activation (rescue from dofetilide block), less the hit threshold, % at 10 µM;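 active = activation above the mean of controls blocked by dofetilide plus 5 SD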;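 also: thallium influx through hERG after potassium depolarization seen as dye fluorescence rise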
KCNQ1 inh – blocks the human KCNQ1 potassium channel; P51787; actives 1.3% (n = 310,000); B-score at 10 µM; AID 2642; CHO-K1 KCNQ1, FluxOR thallium flux fluorescence; stronger effect = higher value;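 active = compounds whose thallium flux B-score, printed positive for inhibition, exceeds three library SD while starting fluorescence stays within three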;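 also: channel opened by potassium depolarization with thallium stimulus after 20 min compound exposure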
KCNK3 inh – human KCNK3 channel inhibition, primary screen; O14649; CHO-KCNK3 thallium flux, FluxOR fluorescence; stronger effect = lower value; B-score at 10 µM; actives 0.84% (n = 340,000); AID 602410;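 active = B-score under library mean minus 4 SD, starting fluorescence ratio at most library mean plus 5 SD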;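 also: more negative B-score means stronger inhibition of thallium flux through KCNK3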
KCNQ1 block val – human KCNQ1 channel inhibition, validation assay; shares compounds with KCNQ1 inh; KCNQ1 cell line, FluxOR thallium flux fluorescence; inhibition, % at 10 µM; actives 93% (n = 1,600);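 active = primary screen active, with duplicate mean exceeding buffer control mean plus 3 SD of buffer wells, cut at about 28% in these data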
CHO Tl flux – activity in parental CHO cells lacking KCNQ1. shares compounds with KCNQ1 inh. parental CHO-K1, FluxOR thallium flux fluorescence ratio; stronger effect = lower value; zero means no signal rise above baseline. fluorescence ratio (Tl flux) at 10 µM. actives 21% (n = 1,600);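 active = mean of duplicate thallium-flux fluorescence ratios in parental host cells more than 5 SD below the buffer control mean, cut at about 0.38 in these data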;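 also: ratio is peak minus minimum fluorescence divided by baseline fluorescence; actives read low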
KCNQ1 ephys val – human KCNQ1 inhibition validated by electrophysiology. calls only at 10 µM. actives 20% (n = 490). shares compounds with KCNQ1 inh. KCNQ1-CHO cells, automated patch clamp current;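 active = KCNQ1 current drop exceeding 3 SD of negative control wells, seen in both duplicate runs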;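 also: steady state current during a 2 s step from -80 to +40 mV; negative values mean current inhibition and positive values mean potentiation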
KCNQ2 inh – rat KCNQ2 inhibition in KCNQ1 inhibitor specificity screen; KCNQ2 cells, FluxOR thallium flux fluorescence; actives 71% (n = 1,600); shares compounds with KCNQ1 inh; inhibition, % at 10 µM;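 active = mean percent inhibition of the KCNQ2 thallium signal more than 5 SD above the buffer-only control wells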;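 also: KCNQ2 expressed in CHO cells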
Target sequence (O88943 whole entry, looked up): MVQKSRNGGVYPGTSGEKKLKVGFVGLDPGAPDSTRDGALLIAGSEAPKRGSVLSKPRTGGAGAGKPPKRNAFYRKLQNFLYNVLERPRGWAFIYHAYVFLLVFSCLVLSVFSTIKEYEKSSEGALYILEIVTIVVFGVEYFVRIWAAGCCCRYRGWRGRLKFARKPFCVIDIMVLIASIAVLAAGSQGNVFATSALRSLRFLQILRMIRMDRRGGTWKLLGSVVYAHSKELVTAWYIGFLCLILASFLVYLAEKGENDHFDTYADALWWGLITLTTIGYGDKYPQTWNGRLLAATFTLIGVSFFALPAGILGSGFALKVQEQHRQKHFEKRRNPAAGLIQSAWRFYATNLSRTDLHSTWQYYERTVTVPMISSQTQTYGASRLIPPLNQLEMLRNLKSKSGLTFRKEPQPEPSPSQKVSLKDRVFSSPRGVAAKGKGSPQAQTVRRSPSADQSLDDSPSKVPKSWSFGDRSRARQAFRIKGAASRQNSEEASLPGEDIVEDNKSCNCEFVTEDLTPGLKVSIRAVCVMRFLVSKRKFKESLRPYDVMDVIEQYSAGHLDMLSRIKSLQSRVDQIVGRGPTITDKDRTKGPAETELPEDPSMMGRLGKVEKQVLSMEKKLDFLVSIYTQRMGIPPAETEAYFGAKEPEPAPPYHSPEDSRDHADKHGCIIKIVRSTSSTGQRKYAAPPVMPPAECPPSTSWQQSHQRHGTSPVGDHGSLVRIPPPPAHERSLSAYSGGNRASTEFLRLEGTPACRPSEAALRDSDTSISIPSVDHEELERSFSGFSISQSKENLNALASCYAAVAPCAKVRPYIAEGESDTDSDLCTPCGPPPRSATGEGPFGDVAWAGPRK
KCNQ1 KCNE1 spec – KCNQ1 inhibitor that also blocks human KCNQ1/KCNE1 channel; actives 77% (n = 1,600); KCNQ1/KCNE1 cells, FluxOR thallium flux fluorescence; AID 652147; shares compounds with KCNQ1 inh; inhibition, % at 10 µM;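 active = mean percent inhibition of duplicate wells above the buffer-only control mean plus 3 SD of those controls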
KCNK9 inh conf – human KCNK9 inhibitor confirmation; shares compounds with KCNK9 inh; HEK293 KCNK9 cells, FluxOR thallium flux fluorescence; inhibition, % at 10 µM; actives 43% (n = 4,900); AID 492992;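 active = thallium signal inhibited by more than 5 SD of the compound-free buffer control wells, on both duplicate plates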
Kir2-1 spec – tests whether KCNK9 modulators also affect mouse Kir2.1; shares compounds with KCNK9 inh; inhibition, % at 10 µM; Kir2.1 cells, FluxOR thallium flux fluorescence; AID 492993; actives 4% (n = 4,900);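 active = thallium signal drop more than 5 SD beyond the mean of the no-compound control wells, seen in both duplicate plates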;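 also: signal is fluorescence rise after thallium addition divided by baseline fluorescence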
HEK293 Tl ctr – second counter-screen for KCNK9 modulators: effect in non-induced cells; shares compounds with KCNK9 inh; non-induced KCNK9-HEK293, FluxOR thallium flux; inhibition, % at 10 µM; actives 40% (n = 4,900); AID 492997;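 active = thallium signal drop beyond 5 SD of the untreated control mean, on both duplicate plates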
KCNK3 inh conf – human KCNK3 channel inhibition, confirmation assay. shares compounds with KCNK3 inh. CHO-KCNK3 thallium flux, FluxOR fluorescence; 0% buffer, 100% carvedilol maximal block. ratio percent of control, % at 10 µM. actives 99% (n = 2,400). AID 651638;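 active = ratio percent of control, averaged over triplicates, above buffer control mean plus 5 SD, cut at about 64% in these data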;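 also: ratio is the fluorescence rise from min to max over baseline after thallium stimulus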
KCNK3 noninduced – KCNK3 inhibitor counter-screen hit in non-induced cells. shares compounds with KCNK3 inh. non-induced KCNK3 parental cells, FluxOR thallium flux; stronger effect = lower value. thallium flux ratio (lower = more inhibition) at 10 µM. actives 40% (n = 2,400);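 active = thallium flux ratio, averaged over three wells, more than 5 SD below the buffer control mean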;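 also: host cells are CHO cells without KCNK3 induction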
Numbers stand for hits; 0 = inactive; - = not tested or not shown; + = active, no number. This is a sample that favours compounds with a hit; in the whole collection about 3.1% have one here.

SMILES	KCNQ1 pot	KCNK9 inh	hERG protect	KCNQ1 inh	KCNK3 inh	KCNQ1 block val	CHO Tl flux	KCNQ2 inh	KCNQ1 KCNE1 spec	KCNK3 inh conf	KCNK3 noninduced	others
Cc1ccc(Cl)cc1N1CCN(C(=S)NCCc2ccccc2)CC1	0	0	0	12	-11	111	0	117%	108%	128	0.15	KCNQ1 ephys val=0
O=C(NCCSCc1ccccc1)c1ccccc1	0	0	0	0	0	-	-	-	-	-	-
CCOc1ccccc1N1CCN(c2ncnc3scc(-c4ccc(OC)cc4)c23)CC1	0	-6.8	0	8	-9.4	142	0.35	141%	174%	140	0.11
COc1ccccc1NC(=S)NCCSc1ccc(Cl)cc1	0	0	0	0	0	-	-	-	-	-	-
CC(Cl)C(=O)N1c2ccccc2CCc2ccccc21 (stereo not given)	0	0	0	0	0	-	-	-	-	-	-
COc1ccc(S(=O)(=O)CCC(=O)N2CCN(c3ccc(C(C)=O)cc3)CC2)cc1	0	0	0	0	0	-	-	-	-	-	-
COc1ccc(-c2ccc(C#N)c(SCC(=O)OCc3ccccc3)n2)cc1OC	0	0	0	0	0	-	-	-	-	-	-
Fc1ccc(C2c3[nH]c4ccccc4c3CCN2Cc2cccn2-c2ncccn2)cc1 (stereo not given)	0	-7.8	0	6	-14	84	0	72%	97%	121	0.15
N/C(=N\OC(=O)c1cccc(Cn2cc(C(F)(F)F)ccc2=O)c1)c1ccccc1	0	0	0	0	0	-	-	-	-	-	-
Cc1nc(C(=O)N2CCCC(N3CCN(c4ccccc4C)CC3)C2)cs1 (stereo not given)	0	0	0	0	0	-	-	-	-	-	-	KCNK9 inh conf=0;Kir2-1 spec=0;HEK293 Tl ctr=0
Oc1ccccc1N1CCN(c2ncnc3scc(-c4ccc(F)cc4)c23)CC1	0	0	0	9	-9.6	121	0.37	63%	151%	115	0.12
COc1cccc(CN2CC(C(=O)N(C)Cc3ccc(C)cc3)CCC2=O)c1 (stereo not given)	0	0	0	0	0	-	-	-	-	-	-
CC(C)Nc1nc(NC(C)C)nc(N(C#N)CCOc2ccc(Cl)cc2Cl)n1	0	-7.9	0	14	-12	134	0.31	128%	+	135	0.13
c1coc(C2=NCCc3ccccc32)c1	0	0	0	0	0	-	-	-	-	-	-
Cc1cccc(-c2nc(CS(=O)CC(=O)NCc3cccs3)c(C)o2)c1 (stereo not given)	0	0	0	0	0	-	-	-	-	-	-
NC(=O)c1ccsc1NC(=O)COC(=O)Cc1cccc2ccccc12	0	0	0	9	-8.9	110	0.31	104%	+	116	0
CCOC(=O)c1c(C)n(C)c2cc(Br)c(OC)cc12	0	0	0	0	0	-	-	-	-	-	-
O=c1ncc(F)c[nH]1	0	0	0	0	-	-	-	-	-	-	-
Cc1cccc(C)c1OCC(O)Cn1c2ccccc2c2ccccc21 (stereo not given)	0	0	0	11	-11	0	0	75%	0	116	0
CC(C)(C)C1CCc2onc(C(=O)NCc3ccc(F)cc3)c2C1 (stereo not given)	0	0	0	0	0	-	-	-	-	-	-	KCNK9 inh conf=0;Kir2-1 spec=0;HEK293 Tl ctr=0
CC(=O)Nc1ccc(Nc2cc(C(C)C)nc3c(-c4ccccc4)c(C)nn23)cc1	0	0	0	7	-12	118	0.38	77%	134%	123	0
Cc1cccc(NC(=O)CSc2nc3ccccc3nc2N2CC(C)OC(C)C2)c1 (stereo not given)	0	0	0	8	-11	102	0	122%	132%	114	0	KCNQ1 ephys val=0
O=C(c1cccs1)N1CCCC(N2CCN(c3cccc(C(F)(F)F)c3)CC2)C1 (stereo not given)	0	0	0	0	0	-	-	-	-	-	-	KCNK9 inh conf=0;Kir2-1 spec=0;HEK293 Tl ctr=0
c1ccc(NCC2OCc3ccccc3CO2)cc1	0	0	0	0	0	-	-	-	-	-	-
CCN(CC)S(=O)(=O)c1ccc2oc(SCc3ccc(F)cc3)nc2c1	0	-8.7	0	9	-11	82	0	80%	102%	100	0	KCNK9 inh conf=36%;Kir2-1 spec=0;HEK293 Tl ctr=41%
SMILES	KCNQ1 pot	KCNK9 inh	hERG protect	KCNQ1 inh	KCNK3 inh	KCNQ1 block val	CHO Tl flux	KCNQ2 inh	KCNQ1 KCNE1 spec	KCNK3 inh conf	KCNK3 noninduced	others
O=C(c1cnc(N2CCN(c3ccccn3)CC2)c2ccccc12)N1CCN(c2cccc(Cl)c2)CC1	0	0	0	10	-9.3	102	0.38	119%	130%	97	0
Cc1nc(N2CCN(c3ccccc3O)CC2)c2c(-c3ccccc3)csc2n1	0	0	0	18	-9.9	54	0	89%	88%	116	0.11
O=C(CSc1nc2ccccc2nc1N1CCCCC1)Nc1ccc(F)cc1	0	-6.9	0	13	-9.8	108	0	97%	158%	137	0.12	KCNQ1 ephys val=0
COCCOC(=O)C1=C(C)N=C2SCCC(=O)N2C1c1ccc(C(=O)OC)cc1 (stereo not given)	0	0	0	0	0	-	-	-	-	-	-
COc1ccc(-c2csc(N(CC(C)C)C(=O)c3ccco3)n2)cc1	0	0	0	7	-9.9	107	0	80%	139%	162	0.073	KCNQ1 ephys val=+
CCCS(=O)(=O)N1CCN=C1SCc1cccc2ccccc12	0	0	0	0	0	-	-	-	-	-	-	KCNK9 inh conf=0;Kir2-1 spec=0;HEK293 Tl ctr=0
